Reference: ChEMBL document CHEMBL1127424, “7-azetidinylquinolones as antibacterial agents. 2. Synthesis and biological activity of 7-(2,3-disubstituted-1-azetidinyl)-4-oxoquinoline- and -1,8-naphthyridine-3-carboxylic acids. Properties and structure-activity relationships of quinolones with an azetidine moiety” (J Med Chem, 1994)
≈ marks a conversion by molar mass, not a printed value. Where “and” joins values, the source holds several entries; their conditions need not be identical. Equal entries are not always repeated.

Legend:
[1] = HPLC capacity factor (k'); type: ADME
Procedure, shortened: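 Ion-pair reversed-phase HPLC on ODS-2 (10 μm) at 45 °C. Mobile phase: 10 mM sodium heptanesulfonate plus 50 mM KH2PO4 (pH 3.5)–methanol 45:55, 1 mL/min. Samples at 100 μg/mL in DMF, injected in duplicate, UV 280 nm. k' = (tR − t0)/t0.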

[2] = Dissociation constant (pKa); type: physicochemical; settings: read-out: pKa2
Procedure, shortened: (§1)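 Spectrophotometric titration at 20 ± 1 °C, 0.1 M ionic strength, pH varied with H2SO4 or NaOH made up in the compound stock. Absorbance followed at compound-specific wavelengths chosen from 200–400 nm scans. pKa1 and pKa2 taken as the inflection points of the two-step absorbance vs pH curve.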

[3] = Measured ionization constant (pKa); type: physicochemical; settings: read-out: pKa1; procedure, shortened: as §1
[4] = Solubility (buffer pH 7.4); type: physicochemical; settings: read-out: S
Procedure, shortened: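 Excess solid shaken in 0.05 M phosphate buffer pH 7.4 for 24 h at 25 °C. Suspension filtered through 0.22 μm, discarding the first portion. Filtrate diluted in 0.1 N HCl or 0.1 N NaOH and read by UV at the compound's absorbance maximum.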

Enterococcus faecalis = test: In vitro minimum inhibitory concentration for Streptococcus faecalis ATCC 10541; type: functional
Procedure, shortened: (§2)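 Serial 2-fold agar dilution in Mueller Hinton medium, run alongside a reference quinolone. Inoculum adjusted to 10⁸ cfu/mL; compound range 0.007–16 μg/mL.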

Bacillus cereus = test: In vitro minimum inhibitory concentration for Bacillus cereus ATCC 11778; type: functional; procedure, shortened: as §2
Mus musculus [5] = test: Evaluation of efficacy on systemic infections Staphylococcus aureus HS-93, after oral administration in mice; type: functional
Procedure, shortened: (§3)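 Single oral dose given immediately after infection, one of four doses per group, chosen from in vitro activity. Survival scored after one week. ED50 (total mg/kg protecting 50%) interpolated from survival rates.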

Escherichia coli = test: In vitro minimum inhibitory concentration for Escherichia coli ATCC 10799; type: functional; procedure, shortened: as §2
[6] = tested on: Staphylococcus epidermidis; test: In vitro minimum inhibitory concentration for Staphylococcus epidermidis ATCC 155-1; type: functional; procedure, shortened: as §2
Klebsiella pneumoniae = test: In vitro minimum inhibitory concentration to inhibit Klebsiella pneumoniae ATCC 10031; type: functional; procedure, shortened: as §2
Pseudomonas aeruginosa = test: In vitro minimum inhibitory concentration for Pseudomonas aeruginosa ATCC 10145; type: functional; procedure, shortened: as §2
Proteus vulgaris = test: In vitro minimum inhibitory concentration for Proteus vulgaris ATCC 8427; type: functional; procedure, shortened: as §2
Staphylococcus aureus = test: In vitro minimum inhibitory concentration for Staphylococcus aureus ATCC 25178; type: functional; procedure, shortened: as §2
Morganella morganii = test: In vitro minimum inhibitory concentration for Morganella morganii ATCC 8019; type: functional; procedure, shortened: as §2
Mus musculus [7] = test: Evaluation of efficacy on systemic infections Pseudomonas aeruginosa HS-116, after oral administration in mice; type: functional; procedure, shortened: as §3
Bacillus subtilis = test: In vitro minimum inhibitory concentration for Bacillus subtilis ATCC 6633; type: functional; procedure, shortened: as §2
[8] = AUC (0-4 hr) ug/ml/h; type: ADME, cell-free; design: time < 4 hr; concentration or dose not given beside the values; settings: plasma
Procedure, shortened: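 Mice dosed once orally at 50 mg/kg; blood taken from groups of six mice at 0.5, 1, 2 and 4 h. Serum drug assayed by disk agar diffusion bioassay (Bacillus subtilis ATCC 6633 on Seed Agar, 37 °C, 18 h), giving total activity.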

Mus musculus [9] = test: Evaluation of efficacy on systemic infections Escherichia coli HM-42, after oral administration in mice; type: functional; procedure, shortened: as §3
Enterobacter cloacae = test: In vitro minimum inhibitory concentration for Enterobacter cloacae ATCC 23355; type: functional

Row | SMILES | Log k' [1] | pKa [2] | pKa [3] | solubility [4] | MIC (Enterococcus faecalis) | MIC (Bacillus cereus) | ED50 (Mus musculus [5]) | MIC (Escherichia coli) | MIC [6] | MIC (Klebsiella pneumoniae) | MIC (Pseudomonas aeruginosa) | MIC (Proteus vulgaris) | MIC (Staphylococcus aureus) | MIC (Morganella morganii) | ED50 (Mus musculus [7]) | MIC (Bacillus subtilis) | AUC [8] | ED50 (Mus musculus [9]) | MIC (Enterobacter cloacae)
1 | CNC1(C)CN(c2cc3c(cc2F)c(=O)c(C(=O)O)cn3C2CC2)C1 | 0.0875 | 8.65 | 6.47 | 0.7 µg/mL (≈ 2.03 µM) | – | – | – | – | – | – | – | – | – | – | – | – | – | – | –
2 | CN(C)C1(C)CN(c2c(F)cc3c(=O)c(C(=O)O)cn(C4CC4)c3c2F)C1 | 0.604 | 8.12 | 6.05 | 23.6 µg/mL (≈ 62.5 µM) | – | – | – | – | – | – | – | – | – | – | – | – | – | – | –
3 | CC1(N)CN(c2c(F)cc3c(=O)c(C(=O)O)cn(C4CC4)c3c2Cl)C1 | 0.1061 | 8.45 | 6.08 | 1.7 µg/mL (≈ 4.65 µM) | – | – | – | – | – | – | – | – | – | – | – | – | – | – | –
4 | CN(C)C1CN(c2cc3c(cc2F)c(=O)c(C(=O)O)cn3C2CC2)C1 | 0.482 | 7.81 | 6.44 | – | – | – | – | – | – | – | – | – | – | – | – | – | – | – | –
5 | CNC1CN(c2cc3c(cc2F)c(=O)c(C(=O)O)cn3C2CC2)C1 | 0.0215 | 8.56 | 6.54 | – | – | – | – | – | – | – | – | – | – | – | – | – | – | – | –
6 | CN[C@H]1CN(c2c(F)cc3c(=O)c(C(=O)O)cn(C4CC4)c3c2F)[C@@H]1C | 0.292 | 8.5 | 6.13 | 13.1 µg/mL (≈ 36.1 µM) | 0.5 µg/mL (≈ 1.38 µM) | 0.06 µg/mL (≈ 0.165 µM) | 11.2 mg/kg | 0.06 µg/mL (≈ 0.165 µM) | 0.06 µg/mL (≈ 0.165 µM) | 0.03 µg/mL (≈ 0.0826 µM) | 0.5 µg/mL (≈ 1.38 µM) | 0.12 µg/mL (≈ 0.33 µM) | 0.06 µg/mL (≈ 0.165 µM) | 0.06 µg/mL (≈ 0.165 µM) | 70.5 mg/kg | 0.03 µg/mL (≈ 0.0826 µM) | 20800 ng·h/mL | 2.3 mg/kg | 0.03 µg/mL (≈ 0.0826 µM)
7 | CN(C)C1CN(c2c(F)cc3c(=O)c(C(=O)O)cn(C4CC4)c3c2F)C1 | 0.584 | 8.14 | 6 | 58 µg/mL (≈ 160 µM) | – | – | – | – | – | – | – | – | – | – | – | – | – | – | –
8 | CC1(N)CN(c2cc3c(cc2F)c(=O)c(C(=O)O)cn3C2CC2)C1 | -0.1249 | 8.55 | 6.58 | – | – | – | – | – | – | – | – | – | – | – | – | – | – | – | –
9 | C[C@H]1[C@H](N)CN1c1cc2c(cc1F)c(=O)c(C(=O)O)cn2C1CC1 | -0.0132 | – | 6.46 | 9.9 µg/mL (≈ 29.9 µM) | 0.25 µg/mL (≈ 0.754 µM) | 0.06 µg/mL (≈ 0.181 µM) | 22.3 mg/kg | 0.03 µg/mL (≈ 0.0905 µM) | 0.12 µg/mL (≈ 0.362 µM) | 0.03 µg/mL (≈ 0.0905 µM) | 0.25 µg/mL (≈ 0.754 µM) | 0.06 µg/mL (≈ 0.181 µM) | 0.12 µg/mL (≈ 0.362 µM) | 0.03 µg/mL (≈ 0.0905 µM) | 108 mg/kg | 0.03 µg/mL (≈ 0.0905 µM) | 9200 ng·h/mL | 3.5 mg/kg | 0.03 µg/mL (≈ 0.0905 µM)
10 | CN(C)C1(C)CN(c2cc3c(cc2F)c(=O)c(C(=O)O)cn3C2CC2)C1 | 0.5153 | 7.9 | 6.47 | – | – | – | – | – | – | – | – | – | – | – | – | – | – | – | –
11 | CNC1(C)CN(c2c(F)cc3c(=O)c(C(=O)O)cn(C4CC4)c3c2F)C1 | 0.1055 | 8.58 | 6.26 | 0.5 µg/mL (≈ 1.38 µM) | – | – | – | – | – | – | – | – | – | – | – | – | – | – | –
12 | CCNC1CN(c2c(F)cc3c(=O)c(C(=O)O)cn(C4CC4)c3c2F)C1 | 0.0996 | 8.57 | 6.2 | – | – | – | – | – | – | – | – | – | – | – | – | – | – | – | –
13 | CNC1CN(c2c(F)cc3c(=O)c(C(=O)O)cn(C4CC4)c3c2F)C1 | 0.039 | 8.44 | 6.18 | 1.7 µg/mL (≈ 4.87 µM) | – | – | – | – | – | – | – | – | – | – | – | – | – | – | –
14 | NC1CN(c2c(F)cc3c(=O)c(C(=O)O)cn(C4CC4)c3c2F)C1 | -0.0438 | 8.2 | 6.12 | 1.8 µg/mL (≈ 5.37 µM) | – | – | – | – | – | – | – | – | – | – | – | – | – | – | –
15 | CC1(N)CN(c2nc3c(cc2F)c(=O)c(C(=O)O)cn3C2CC2)C1 | -0.1606 | 8.21 | 6.38 | 13.9 µg/mL (≈ 41.8 µM) | – | – | – | – | – | – | – | – | – | – | – | – | – | – | –
16 | C[C@H]1[C@H](N)CN1c1c(F)c(N)c2c(=O)c(C(=O)O)cn(C3CC3)c2c1F | 0.0828 | – | 6.65 | 37.7 µg/mL (≈ 103 µM) | 0.06 µg/mL (≈ 0.165 µM) | 0.015 µg/mL (≈ 0.0412 µM) | 8.7 mg/kg | 0.03 µg/mL (≈ 0.0823 µM) | 0.015 µg/mL (≈ 0.0412 µM) | 0.015 µg/mL (≈ 0.0412 µM) | 0.25 µg/mL (≈ 0.686 µM) | 0.06 µg/mL (≈ 0.165 µM) | 0.015 µg/mL (≈ 0.0412 µM) | 0.015 µg/mL (≈ 0.0412 µM) | 102 mg/kg | 0.015 µg/mL (≈ 0.0412 µM) | 12300 ng·h/mL | 4.2 mg/kg | 0.015 µg/mL (≈ 0.0412 µM)
17 | CC1(N)CN(c2c(F)cc3c(=O)c(C(=O)O)cn(C4CC4)c3c2F)C1 | -0.0177 and 0.0094 | 8.33 | 6.23 | – | – | – | – | – | – | – | – | – | – | – | – | – | – | – | –
18 | C[C@@H]1[C@@H](N(C)C)CN1c1c(F)cc2c(=O)c(C(=O)O)cn(C3CC3)c2c1F | 0.769 | 8.2 | 6.08 | 97.1 µg/mL (≈ 257 µM) | 1 µg/mL (≈ 2.65 µM) | 1 µg/mL (≈ 2.65 µM) | 17.9 mg/kg | 0.25 µg/mL (≈ 0.662 µM) | 0.06 µg/mL (≈ 0.159 µM) | 0.06 µg/mL (≈ 0.159 µM) | 2 µg/mL (≈ 5.3 µM) | 0.25 µg/mL (≈ 0.662 µM) | 0.12 µg/mL (≈ 0.318 µM) | 0.25 µg/mL (≈ 0.662 µM) | 164 mg/kg | 0.015 µg/mL (≈ 0.0397 µM) | 23200 ng·h/mL | 3.1 mg/kg | 0.12 µg/mL (≈ 0.318 µM)
19 | C[C@H]1[C@H](N)CN1c1cc2c(cc1F)c(=O)c(C(=O)O)cn2-c1ccc(F)cc1F [CETEFLOXACIN] | 0.1875 | – | – | 31 µg/mL (≈ 76.9 µM) | 1 µg/mL (≈ 2.48 µM) | 0.25 µg/mL (≈ 0.62 µM) | 8.1 mg/kg | 0.12 µg/mL (≈ 0.298 µM) | 0.12 µg/mL (≈ 0.298 µM) | 0.015 µg/mL (≈ 0.0372 µM) | 2 µg/mL (≈ 4.96 µM) | 0.5 µg/mL (≈ 1.24 µM) | 0.12 µg/mL (≈ 0.298 µM) | 0.25 µg/mL (≈ 0.62 µM) | 77.9 mg/kg | 0.03 µg/mL (≈ 0.0744 µM) | 30200 ng·h/mL | 6 mg/kg | 0.12 µg/mL (≈ 0.298 µM)
